This note sets out measurements from ChEMBL document CHEMBL2331266, “Five-membered iminocyclitol α-glucosidase inhibitors: synthetic, biological screening and in silico studies” (Bioorg Med Chem, 2013).

Assay [1] deals with Saccharomyces cerevisiae. Put plainly: Inhibition of Saccharomyces cerevisiae alpha-glucosidase using p-nitrophenyl-alpha-D-[…] as substrate at 25 mM after 20 mins by UV/Vis spectrophotometric analysis. The method in brief: (§1)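 Baker's yeast α-glucosidase at 0.04 U/mL in 0.1 M phosphate buffer, pH 6.7. Substrate was 2 mM p-nitrophenyl-α-D-glucopyranoside; the optimized Km was 0.258 mM. Inhibitors were dissolved in 2% DMSO in the same buffer and tested at up to 46 mM. Activity was read as the p-nitrophenol released. Five replicates per sample.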

Assay [2] concerns Saccharomyces cerevisiae. The assay can be described thus: Inhibition of Saccharomyces cerevisiae alpha-glucosidase using p-nitrophenyl-alpha-D-[…] as substrate at = / >10.9 mM after 20 mins by UV/Vis spectrophotometric analysis. The procedure, abridged: as §1
The nature of assay [3]: Inhibition of Saccharomyces cerevisiae alpha-glucosidase using p-nitrophenyl-alpha-D-[…] as substrate after 20 mins by UV/Vis spectrophotometric analysis. The method in brief:
as §1

Structures are written as SMILES. Where only a bound is given, the exact number is not on record here.

A word on the inhibition: it is the percentage by which the read-out fell short of the control. Low values mean a weak effect, high ones a strong effect. The term IC50 denotes the concentration that inhibits the measured activity by half. A low value points to greater potency in that assay.

Consider `CC(=O)O[C@@H]1CNC[C@H]1OC(C)=O`, for which the inhibition with Saccharomyces cerevisiae [1] was 40%.
With `O[C@H]1CN(Cc2ccccc2)C[C@@H]1O`, the inhibition in the assay with Saccharomyces cerevisiae [2] was greater than 50%. Besides, in assay [3], the IC50 was found to be 38 mM.
Consider `CC(=O)O[C@H]1CNC[C@@H]1OC(C)=O`, for which the inhibition was 80% in the assay on Saccharomyces cerevisiae [1] and greater than 50% in the assay with Saccharomyces cerevisiae [2]. Besides, the midpoint of inhibition in assay [3], the IC50, lay at 12.5 mM.
Consider `O[C@H]1CNC[C@@H]1O`, for which the inhibition with Saccharomyces cerevisiae [2] is greater than 50%. The same compound yielded an IC50 in assay [3] of 10.9 mM.
In turn, `O[C@@H]1CN(Cc2ccccc2)C[C@H]1O` showed an inhibition in the assay on Saccharomyces cerevisiae [2] greater than 50%. Further, in assay [3], the IC50 is 25 mM.
In assay [3], `C[C@H]1O[C@H](O[C@H]2[C@H](O)[C@@H](O)[C@@H](O[C@H]3[C@H](O)[C@@H](O)C(O)O[C@@H]3CO)O[C@@H]2CO)[C@H](O)[C@@H](O)[C@@H]1N[C@H]1C=C(CO)[C@@H](O)[C@H](O)[C@H]1O` (stereo partly specified) [ACARBOSE] showed a half-maximal inhibitory concentration (IC50) of 25 mM.
